Rows were chosen to be rich in hits. Some 4.5% of all compounds tested hit in one or more screens of this group.
GPR7 antagonist: antagonists of human GPR7 (neuropeptides B/W receptor 1). P48145. 1.1% of 290,000 active. GPR7-expressing cells, fluorescence antagonist assay. inhibition, % at 4.4 µM; in the data active = inhibition above about 16%, passing the limit was not always enough;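 note: cells stimulated with the agonist NPW; 0% = agonist with vehicle and 100% = vehicle without agonist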
Target sequence (P48145 whole entry, looked up): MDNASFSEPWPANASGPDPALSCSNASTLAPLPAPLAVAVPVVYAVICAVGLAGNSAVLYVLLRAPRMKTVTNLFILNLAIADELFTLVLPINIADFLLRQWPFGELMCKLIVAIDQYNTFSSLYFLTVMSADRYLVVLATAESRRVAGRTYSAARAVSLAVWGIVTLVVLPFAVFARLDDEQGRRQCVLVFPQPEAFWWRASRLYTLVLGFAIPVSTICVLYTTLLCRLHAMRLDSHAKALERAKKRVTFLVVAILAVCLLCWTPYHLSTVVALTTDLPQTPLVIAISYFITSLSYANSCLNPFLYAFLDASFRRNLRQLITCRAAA
CHO parental Ca: signal in parental CHO cells, OX1R antagonist counter-screen; AID 463079; 0.63% of 330,000 active; inhibition, % at 5.6 µM; parental CHO-K1, ATP-induced calcium, Fluo-8 fluorescence;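 active = inhibition above that plate's mean sample inhibition plus 3 SD, cut at about 26% in these data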;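 note: 0% = ATP-challenged DMSO wells and 100% = DMSO wells without ATP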
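material = parental CHO cells | also added = ATP as calcium-mobilizing challenge | dosing = single point at 5.6 µM | detection = intracellular calcium via Fluo-8 no-wash fluorescent dye | read-out = % inhibition | benchmarks = low control ATP plus DMSO, high control DMSO only | repeats = one well per compound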
OX1R antag-1: blocks the human orexin 1 receptor; OX1R-expressing cells, FRET antagonist read-out; inhibition, % at 6.6 µM; 1.8% of 330,000 active; AID 485270; in the data active = inhibition mostly above about 38%, no sharp cut-off; inactive = mostly below about 40%;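 note: 0% = agonist challenge alone and 100% = reference antagonist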
TAAR1 antag: antagonists of human TAAR1 | 1.5% of 360,000 active | CHO RD-HGA16 TAAR1, Fluo-8 calcium fluorescence, antagonist | Q96RJ0 | inhibition, % at 3 µM;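 active = inhibition above a per-plate cutoff, the mean inhibition of test compounds on that plate plus 3 SD, cut at about 49% in these data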;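 note: 0% = DMSO plus EC80 beta-PEA response and 100% = DMSO alone without agonist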
Target sequence (Q96RJ0 whole entry, looked up): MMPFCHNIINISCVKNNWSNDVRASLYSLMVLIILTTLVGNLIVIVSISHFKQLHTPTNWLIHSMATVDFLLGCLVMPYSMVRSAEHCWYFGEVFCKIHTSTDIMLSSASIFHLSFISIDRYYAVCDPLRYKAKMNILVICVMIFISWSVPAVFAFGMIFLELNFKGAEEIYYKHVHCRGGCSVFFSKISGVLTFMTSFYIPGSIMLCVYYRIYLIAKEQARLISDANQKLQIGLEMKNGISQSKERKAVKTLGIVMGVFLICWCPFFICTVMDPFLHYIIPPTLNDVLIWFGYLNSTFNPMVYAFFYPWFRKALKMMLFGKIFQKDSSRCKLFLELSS
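Material: CHO RD-HGA16 cells bearing hTAAR1; compound dosing: one-point dosing, 3 µM nominal final; schedule: dye loading 75 min at 37 °C, then 30 min room temperature; measured by: calcium fluorescence with Fluo-8; control set: vehicle and agonist controls; replication: n of 1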
TAAR1 agonist: human TAAR1 agonism. activation, % at 3 µM. 0.99% of 360,000 active. CHO RD-HGA16 TAAR1, Fluo-8 calcium fluorescence; vehicle wells 0%, saturating PEA agonist 100%. Q96RJ0;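 active = activation above the mean activation of all test compounds in the run plus 3 SD, cut at about 38% in these data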
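Assay system – CHO-derived RD-HGA16 cells with stable Gα16 and human TAAR1 · Compound dosing – one-point dosing at 3 µM (nominal) · Incubation – 17-24 h seeding, 75 min 37 °C dye, 30 min RT · Measured by – kinetic Fluo-8 calcium fluorescence · Control set – DMSO vehicle as 0%, PEA at EC100 as 100% · Repeats – single well for each compound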
OX1R antag-2: blocks the human orexin 1 receptor. O43613. CHO/OX1R cells, Fluo-8 calcium fluorescence, orexin A. inhibition, % at 5 µM. 0.43% of 330,000 active;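 active = inhibition above its plate's threshold, mean inhibition of all tested compounds on the plate plus 3 SD, cut at about 37% in these data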;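 note: 0% = orexin A challenge wells and 100% = SB-334867-A antagonist wells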
OX1R Ca confirm: OX1R (human) antagonism, confirmed; CHO/OX1R cells, orexin A calcium Fluo-8 fluorescence; 38% of 1,100 active; inhibition, % at 5 µM; shares compounds with OX1R antag-2; in the data active = inhibition above about 29%;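 note: 0% = agonist challenge alone and 100% = reference antagonist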
CHO Ca counter: counter-screen: parental CHO calcium response change, triplicate; inhibition, % at 5.6 µM; parental CHO-K1, ATP-induced calcium, Fluo-8 fluorescence; shares compounds with OX1R antag-2; 9.3% of 1,100 active; AID 492965;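 active = inhibition above a per-plate limit, the mean inhibition of that plate's test compounds plus 3 SD, cut at about 25% in these data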;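 note: 0% = ATP challenge with DMSO and 100% = DMSO without ATP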
* = called active by the depositor; nt = no result given.

SMILES	GPR7 antagonist	CHO parental Ca	OX1R antag-1	TAAR1 antag	TAAR1 agonist	OX1R antag-2	OX1R Ca confirm	CHO Ca counter
COc1cccc(-c2sc3ccc(OC)cc3c2-c2ccc(OCCN(C)C)cc2)c1	nt	22.6	7.1	51.0*	37.2	59.4*	37.0*	4.0
O=C(C(=O)N1CCN(S(=O)(=O)c2ccc(F)cc2)CC1)c1cccc(C(F)(F)F)c1	nt	nt	nt	3.5	-0.6	nt	nt	nt
CCNC(=S)NNC(=O)c1cc(-c2ccc(OCC)cc2)nc2ccccc12	-16.5	-33.5	3.0	21.8	7.7	-27.1	nt	nt
O=C(O)Cc1c(O)ccc2ccccc12	-1.9	-1.9	21.4	15.1	8.1	-2.8	nt	nt
Nc1ncc(S(=O)(=O)c2ccc([N+](=O)[O-])cc2)s1	nt	nt	nt	3.5	2.5	nt	nt	nt
Cc1c(C(=O)N2CCN(CC(=O)Nc3ccccc3Cl)CC2)oc2ccc(Br)cc12	nt	-16.8	4.0	-4.0	24.0	-19.6	nt	nt
CN(C)C(CNC(=O)CSC(=S)N1CCCC1)c1ccccc1 (stereo unspecified)	nt	-12.1	7.7	-2.5	1.1	-29.3	nt	nt
CC(C)(C)c1cc(=O)n2c(C#N)c(C#N)nc2[nH]1	-6.6	2.6	19.0	7.8	3.3	-4.5	nt	nt
CCCCCCCn1c2c(c(=N)c3ccccc31)CCC2	52.7*	21.7	4.1	-1.2	5.0	29.8	13.7	37.7*
CC1(c2ccc(OC(F)F)cc2)NC(=O)N(CC(=O)Nc2ccc(N3CCCCC3)cc2)C1=O (stereo unspecified)	nt	14.2	-1.1	44.4	49.5*	17.9	62.4*	31.7*
c1ccc2c(c1)oc1c(Nc3ccc4c(c3)OCO4)ncnc12	2.4	-11.0	66.0	-2.6	8.4	-8.2	nt	nt
Cc1nn(CC(=O)NCCc2ccc(Cl)cc2)c(=O)c2cccn12	-2.3	-11.2	6.2	-25.0	4.2	-25.9	nt	nt
Cc1cc(OCc2cc(C(=O)N3CCN(C)C(=O)[C@@H]3C)no2)cc(C)c1Cl	-6.0	25.2	22.8	28.2	15.2	43.2*	16.5	28.5*
CC(C)OC(=O)CSc1nc2c(c(C3CC=CCC3)c1C#N)CCC2 (stereo unspecified)	4.3	6.1	18.4	21.1	3.3	53.7*	-10.7	-3.5
O=C(Cc1ccccc1)N/N=C/c1ccc([N+](=O)[O-])s1	-0.2	-13.9	57.6	0.6	30.5	-9.4	nt	nt
O=C(O/N=C1\CCS(=O)(=O)c2sccc21)c1c(F)cccc1F	-4.6	-16.8	13.2	11.6	1.6	43.6*	16.7	8.9
NS(=O)(=O)c1cccc(NC(=O)Nc2ccc(Cl)cc2)c1	-6.5	27.3	31.7	14.0	26.8	29.9	22.8	19.8
CC(C)=CCOc1c2ccoc2c(OCC=C(C)C)c2oc(=O)ccc12	nt	-3.9	12.6	22.8	-2.1	54.5*	4.7	53.4*
CC1(c2ccc([N+](=O)[O-])cc2)NC(=O)N(CC(=O)Nc2ccc(N3CCCCC3)cc2)C1=O (stereo unspecified)	nt	17.6	6.1	40.4	42.9*	20.6	47.9*	19.7
CCCN1C(=O)/C(=C/C=C2\N(CC)c3ccccc3C2(C)C)SC1=S	8.5	18.8	3.8	23.0	25.8	36.7	55.5*	51.9*
O=C(COc1cccc(NC(=O)c2ccccc2)c1)c1ccc(F)cc1	-4.1	-13.3	10.3	29.7	14.5	-28.5	nt	nt
N#CCc1ccc(NC(=O)Nc2cccc(Cl)c2)cc1	3.2	13.0	40.0	15.0	27.9	36.2	17.6	33.9*
Cc1cccc(CC(Cc2nc3ccccc3[nH]2)c2nc3ccccc3[nH]2)c1 (stereo unspecified)	13.4	16.2	6.6	52.3*	14.3	36.2	18.9	-3.9
C/C(=N/NS(=O)(=O)c1ccc(C)cc1)c1c(O)c2ccccc2oc1=O	-8.2	-9.6	4.6	-25.7	4.9	-21.2	nt	nt
CO[C@@H]1CN(C)C(=O)c2cc(NC(=O)Nc3ccc4c(c3)OCO4)ccc2OC[C@@H](C)N(C)C[C@H]1C	nt	nt	nt	7.6	1.0	nt	nt	nt
SMILES	GPR7 antagonist	CHO parental Ca	OX1R antag-1	TAAR1 antag	TAAR1 agonist	OX1R antag-2	OX1R Ca confirm	CHO Ca counter
O=C(/C=C/c1ccc(S(=O)(=O)NCc2ccco2)cc1)NCc1cccc(Cl)c1	5.3	18.8	42.6	11.4	2.8	53.7*	17.0	2.6
COc1ccc(CNC(=O)COC(=O)[C@H](Cc2c[nH]c3ccccc23)NC(=O)c2cccs2)cc1	1.4	12.0	13.3	6.8	4.1	48.8*	59.6*	10.4
CC(=O)O[C@H]1C=C[C@@H](NC(=O)OC(C)(C)C)C1	nt	nt	nt	-0.6	0.2	nt	nt	nt
O=C(CN1CCN(S(=O)(=O)c2ccc(Br)cc2)CC1)Nc1ccc(F)cc1F	12.9	-10.1	2.9	6.9	15.1	-8.3	nt	nt
COC(=O)[C@H](CC(C)C)NC(=O)NC1CCCc2ccccc21 (stereo partly specified)	1.2	24.9	25.8	-5.6	6.1	44.1	22.7	22.7
CCc1ccc(NC(=O)[C@H](NC(=O)[C@@H]2Cc3ccccc3CN2)c2ccccc2)cc1	8.8	-28.3	1.9	-1.2	16.6	-0.8	nt	nt
COc1cc(CNCCc2ccc(F)cc2)ccc1OCc1ccc(Cl)nc1	14.5	-12.0	9.8	-4.3	37.4	-9.5	nt	nt
CN(Cc1ccccc1)C(=O)COC(=O)c1cc(NS(=O)(=O)c2cccs2)ccc1O	11.8	17.7	57.8	27.9	12.8	43.6*	30.9*	25.8*
CCN(CC)C(=O)CSc1nc2c(c(-c3cccnc3)c1C#N)CCCC2	-5.4	-9.0	14.6	-2.1	8.9	-14.1	nt	nt
COc1cc(/C=C2/SC(=NCc3ccccc3)N(Cc3ccccc3)C2=O)ccc1O	-2.1	-16.4	11.8	-3.8	8.0	-24.9	nt	nt
CC(c1ccccc1)C(Cc1nc2ccccc2[nH]1)c1nc2ccccc2[nH]1 (stereo unspecified)	-4.9	6.3	36.0	nt	nt	45.1*	7.3	-20.0
Cc1ccc2sc(NC(=O)CSc3nc(C)cc(C)c3C#N)nc2c1	5.7	-3.0	19.5	1.9	7.1	-17.2	nt	nt
CCN1C(=O)/C(=C/C=C2/Sc3ccccc3N2CCO)SC1=S	-2.3	2.5	43.5	2.3	6.5	21.6	20.5	25.0*
Cc1ccc(C)c(NC(=O)CSc2nc3ccccc3nc2N2CCOCC2)c1	-2.4	-2.4	-1.3	-16.9	0.7	-8.4	nt	nt
O=C(CSc1ncnc2c1cnn2CCc1ccccc1)Nc1cccc(C(F)(F)F)c1	-10.3	24.0	37.8	60.0*	15.2	60.6*	-8.5	-9.1
O=C(NCCc1ccccc1)c1ccc(CS(=O)(=O)c2ccc(Br)cc2)o1	6.7	-15.1	8.4	1.9	9.6	-31.8	nt	nt
C=CCO[C@H]1CN(C(=O)OC)[C@@H]2C[C@H]1Oc1ccccc12	nt	nt	nt	-3.8	1.6	nt	nt	nt

High-throughput results deposited in PubChem BioAssay by The Scripps Research Institute Molecular Screening Center.
